How the values were obtained:
Mus musculus = assay: Antidiabetic activity in ICR mouse assessed as reduction in plasma glucose AUC (0 to 90 mins) at 20 mg/kg, po dosed 30 mins prior to glucose challenge by OGTT relative to control; type: functional; design: scale not given: the % may be the effect or the level left
Outline: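 Male ICR mice, fasted 12 h, randomized into groups (n = 6). Compound was given orally at 20 mg/kg in 0.5% methylcellulose 30 min before an oral glucose load (3 g/kg). Blood glucose was read by test strips at −30, 0, 15, 30, 60 and 90 min. AUC0–90min was calculated; mean ± SD.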

Platelet [1] = assay: Antiplatelet activity in rabbit platelet rich plasma assessed as inhibition of ADP-induced platelet aggregation at 0.1 mM preincubated for 5 mins followed by ADP addition measured up to 5 mins in presence of NO scavenger carboxy-PTIO; type: functional; conditions: Oryctolagus cuniculus
Outline: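 Run as the rabbit PRP turbidimetric assay: compound at 0.1 mM, 5 min preincubation at 37 °C, ADP 10 µM, maximal light transmission recorded within 5 min. Carboxy-PTIO (20 µM) was also incubated with the drug-platelet suspension. Inhibition % is relative to vehicle. Mean ± SD of three independent experiments.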

[2] = target: Free fatty acid receptor 1 (Homo sapiens, UniProt O14842); assay: Agonist activity at human FFA1 receptor expressed in CHO cells assessed as increase in intracellular calcium levels measured for 90 secs by Fluo 4-AM dye based FLIPR assay; type: functional, cell-based
Chain of Free fatty acid receptor 1 (O14842 whole entry): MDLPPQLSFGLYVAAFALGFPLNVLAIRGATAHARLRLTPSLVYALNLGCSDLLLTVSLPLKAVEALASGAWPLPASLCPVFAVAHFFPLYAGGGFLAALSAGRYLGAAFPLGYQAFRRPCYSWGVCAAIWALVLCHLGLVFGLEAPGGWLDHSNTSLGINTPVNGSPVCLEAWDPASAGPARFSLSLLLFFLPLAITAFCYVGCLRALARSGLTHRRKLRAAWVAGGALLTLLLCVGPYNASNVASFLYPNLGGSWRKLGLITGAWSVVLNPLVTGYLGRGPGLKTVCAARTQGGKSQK
Outline: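 CHO cells stably expressing human FFA1 were seeded at 15 K cells/well and grown 12 h at 37 °C, 5% CO2, then washed with HBSS. Ca2+ flux after compound addition was read on FLIPR for 90 s. Activity = [(A−B)/(C−B)]×100, with B = vehicle and C = 10 µM γ-linolenic acid.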

Platelet [3] = assay: Antiplatelet activity in rabbit platelet rich plasma assessed as inhibition of ADP-induced platelet aggregation at 0.1 mM preincubated for 5 mins followed by ADP addition measured up to 5 mins; type: functional; conditions: Oryctolagus cuniculus
Outline: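 Rabbit blood was spun at 500 rpm for 10 min to give PRP, and then at 3000 rpm for 10 min to give PPP. PRP was preincubated in duplicate with compound (0.1 mM), vehicle or ticlopidine for 5 min at 37 °C. Aggregation was induced with ADP (10 µM), and light transmission at maximal aggregation was recorded within 5 min. Inhibition % = (A−B)/A×100 versus vehicle. Three independent experiments, mean ± SD.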

Compound	Activity (Mus musculus) [%]	inhibition at 100 µM (Platelet [1]) [%]	EC50 [2] [nM]	inhibition at 100 µM (Platelet [3]) [%]
Cc1cc(OCCCO[N+](=O)[O-])cc(C)c1-c1cccc(COc2ccc(OCC(=O)O)c(F)c2)c1	41.6	1.05	61.5	10.8
Cc1cc(OCCCCO[N+](=O)[O-])cc(C)c1-c1cccc(COc2ccc(OCC(=O)O)c(F)c2)c1	–	1.15	93.7	11.1
Cc1cc(OCCO[N+](=O)[O-])cc(C)c1-c1cccc(COc2ccc(OCC(=O)O)c(F)c2)c1	–	1.34	76.4	8.28
COc1cc(C)c(-c2cccc(COc3ccc(OCC(=O)O)c(F)c3)c2)c(C)c1	–	–	54.2	–
Cc1cc(OCCCS(C)(=O)=O)cc(C)c1-c1cccc(COc2ccc3c(c2)OC[C@H]3CC(=O)O)c1	32.3	–	–	–

From ChEMBL document CHEMBL4229508, “Nitric oxide donor-based FFA1 agonists: Design, synthesis and biological evaluation as potential anti-diabetic and anti-thrombotic agents” (Bioorg Med Chem, 2018)
